From publication PMC3159890 (Frontiers in Pharmacology, 2011)
Values belong to the compound of their own block, whether it stands above or below them.

What was measured:
Type in all cases: cell-based
[1] = target: T1, wt-CFTR (Homo sapiens, UniProt P13569); assay: whole-cell patch-clamp on wt-CFTR-CHO cells
In short: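 CHO cells stably expressing wt-CFTR, kept in α-MEM-GlutaMAX with 7% FBS and 100 μM methotrexate, were plated in 35-mm dishes. Whole-cell currents sampled at 3 kHz. Holding potential −40 mV, with pulses −100 to +100 mV in 20 mV steps. Capacitance obtained from a 10 mV hyperpolarization; currents normalized per pF. Stimulation with forskolin 1 μM plus test compound 10 μM. Time course: amplitude at +40 mV plotted every 10 s.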

[2] = target: wild-type CFTR (Homo sapiens, UniProt P13569); assay: iodide efflux in NuLi-1 cells
In short: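 NuLi-1 cells (non-CF human bronchial epithelium, wild-type CFTR) cultured on collagen type VI-coated flasks in BEGM at 37°C, 5% CO2, media changed every 2 days, and seeded in 24-well plates. Iodide efflux stimulated by forskolin 10 μM plus test compound 100 μM. CFTR-inh172 10 μM was present in loading solution and efflux buffer.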

[3] = target: F508del-CFTR (Homo sapiens, UniProt P13569, DEL508-508); assay: iodide efflux in CuFi-1 cells
In short: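 CuFi-1 cells (F508del/F508del, CF bronchial epithelium) grown on collagen type VI-coated flasks in BEGM at 37°C, 5% CO2, media renewed every 2 days, then seeded in 24-well plates. F508del-CFTR rescued by 24 h at 27°C or 24 h at 37°C with miglustat. Iodide efflux stimulated by forskolin 10 μM plus test compound 100 μM. Chloride transport inhibitors, when used, were present in loading solution and efflux buffer.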

[4] = tested on: wt-CFTR-CHO cells; assay: MTT cytotoxicity assay; conditions: 100 μM, 24 h
In short: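 wt-CFTR-CHO cells in α-MEM-GlutaMAX with 7% FBS and 100 μM methotrexate, exposed 24 h at 37°C to 100 μM test compound; MTT done the next day. PBS wash, then MTT (0.5 mg/ml in PBS) for 4 h at 37°C. Formazan dissolved in DMSO; OD read at 570 nm against 630 nm reference. Mean of three replicates, as percentage of control.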

[5] = target: T1, wt-CFTR; assay: iodide efflux in wt-CFTR-CHO cells
In short: (§1)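 Stably transfected CHO cells (wt-CFTR or G551D-CFTR, methotrexate-selected) seeded in 24-well plates and loaded with 125I; efflux sampled robotically. Rate k = ln(125It1/125It2)/(t1–t2); response = kpeak − kbasal (min−1). Concentration-response curves expressed as percentage of maximal activation. Chloride transport inhibitors, when used, were present in both loading and efflux buffers.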

[6] = tested on: cAMP levels in wt-CFTR-CHO cells; assay: cAMP-Screen ELISA determination of cAMP; conditions: RP193 100 μM alone or with forskolin 1 μM, 10 min
In short: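 wt-CFTR-CHO cells incubated with agents for 10 min at 37°C. Reactions then stopped and intracellular cAMP quantified by cAMP-Screen ELISA, following the kit instructions.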

[7] = tested on: CHO-K1; assay: whole-cell patch-clamp on CHO-K1 cells; conditions: forskolin 1 μM; RP193 10 μM
In short: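 Whole-cell clamp, seals 5–10 GΩ. Pipette (mM): Cs-aspartate/CsCl, 1 EGTA, 10 TES, 3 MgATP, pH 7.2. Bath (mM): 145 NaCl, 4 CsCl, 1 CaCl2, 1 MgCl2, 10 glucose, 10 TES, pH 7.4. Held at −40 mV, stepped −100 to +100 mV in 20 mV increments; sampled at 3 kHz. Currents normalised to capacitance (pA/pF); time course read at +40 mV every 10 s.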

[8] = target: T1, wt-CFTR; assay: single-channel cell-attached patch-clamp on wt-CFTR-CHO cells
In short: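 Cell-attached single-channel recordings on wt-CFTR-CHO cells at room temperature, seals 10–20 GΩ. Bath received forskolin 1 μM, then test compound 10 μM. Pipette (mM): 150 NaCl, 2 MgCl2, 10 TES, pH 7.4. Bath (mM): 145 NaCl, 4 KCl, 2 MgCl2, 10 TES, pH 7.4. Sampled at 3 kHz, filtered at 100 Hz (eight-pole Bessel). Potential = bath minus pipette.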

[9] = target: G551D-CFTR (Homo sapiens, UniProt P13569, G551D); assay: iodide efflux in G551D-CFTR-CHO cells
In short: as §1

[10] = tested on: primary cultures of human bronchial epithelial cells (HBEC); assay: Ussing chamber short-circuit current in primary HBEC cultures; conditions: amiloride 10 μM, luminal bath
In short: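 Primary non-CF bronchial epithelial cells (three lung-resection donors), enzymatically isolated, grown to confluence on permeable collagen supports. Mounted in Ussing chambers in KBR at 37°C, gassed 95% O2-5% CO2. After 20–30 min equilibration and 10 min basal: amiloride 10 μM apical, forskolin 1 μM both sides, test compound basolateral, with 10–15 min stabilisation between additions. ΔIsc = plateau minus pre-addition value; Rt from +2 mV pulses every 90 s.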

EC50 [5]: 97 µM
Compound: Br.CCCCc1c(-c2cccc(O)c2)[nH]c2nccnc12 [RP146, 7-n-Butyl-6-(3-hydroxyphenyl)-5H-pyrrolo[2,3-b]pyrazine hydrobromide]
cytotoxicity (cell viability, MTT) [4]: significantly higher cytotoxicity compared to the control conditions

EC50 [5]: 78 µM
Compound: CCCCc1c(-c2ccc(F)cc2)[nH]c2nccnc12 [RP185, 7-n-butyl-6-(4-fluorophenyl)-5H-pyrrolo[2,3-b]pyrazine]
cytotoxicity (cell viability, MTT) [4]: not cytotoxic

stimulation of CFTR-dependent iodide efflux ([5]; RP193 100 μM without forskolin, wt-CFTR-CHO cells): no stimulation of CFTR activity | time to significant increase of the whole-cell current ([1]; RP193 10 μM in presence of forskolin 1 μM): 5 to 7 min | whole-cell current amplitude at +40 mV ([1]; RP193 10 μM in the presence of 1 μM fsk): 113.8 ± 15.1 pA/pF | average unitary conductance ([8]; forskolin 1 μM + RP193 10 μM, n = 4): 8.1 ± 0.0 pS | stimulation of iodide efflux in NuLi-1 cells ([2]; RP193 100 μM in presence of forskolin 10 μM): stimulated CFTR in NuLi-1 cells | stimulation of iodide efflux in CuFi-1 cells ([3]; cells cultivated at 37°C, RP193 100 μM + forskolin 10 μM): did not stimulate iodide efflux | stimulation of iodide efflux in CuFi-1 cells ([3]; cells non-treated with miglustat): no effect | stimulation of iodide efflux in G551D-CFTR-CHO cells ([9]; RP193 10 μM in presence of forskolin 10 μM, n = 4): stimulated an efflux | stimulation of iodide efflux in G551D-CFTR-CHO cells ([9]; RP193 alone, not shown): did not have any effect
Compound: CCCCc1c(-c2ccccc2F)[nH]c2nccnc12 [RP193, 7-n-butyl-6-(2-fluorophenyl)-5H-pyrrolo[2,3-b]pyrazine]
cytotoxicity (cell viability, MTT) [4]: not cytotoxic | dependence of CFTR potentiation on intracellular cAMP levels [6]: independent of intracellular cAMP levels | effect on whole-cell current in CHO-K1 [7]: no effect | single-channel CFTR activity, cell-attached ([8]; RP193 10 μM in bath, in presence of forskolin 1 μM): progressive and sustained CFTR activity was recorded | stimulation of iodide efflux in CuFi-1 cells ([3]; cells 24 h at 27°C, RP193 100 μM in presence of forskolin 10 μM): iodide efflux significantly higher than with forskolin alone

More lines, now with the values behind:

Compound: O=C(O)c1ccc(/C=C2\SC(=S)N(c3cccc(C(F)(F)F)c3)C2=O)cc1 [CFTR-inh172, reference compound]
whole-cell current amplitude at +40 mV after inhibitor ([1]; CFTR-inh172 10 μM added after fsk 1 μM + RP193 10 μM): 8.2 ± 5.2 pA/pF | inhibition of RP193-stimulated iodide efflux in NuLi-1 cells ([2]; CFTR-inh172 10 μM): abolished | inhibition of RP193-induced iodide efflux in CuFi-1 cells ([3]; miglustat-treated cells, CFTRinh-172 10 μM, data not shown): fully inhibited

Compound: CCCCc1c(-c2ccc(O)cc2)[nH]c2nccnc12 [RP107, 7-n-butyl-6-(4-hydroxyphenyl)[5H]-pyrrolo[2,3-b]pyrazine]
cytotoxicity (cell viability, MTT) [4]: significantly higher cytotoxicity compared to the control conditions

Compound: Br.CCCCc1c(-c2ccccc2O)[nH]c2nccnc12 [RP173, 7-n-Butyl-6-(2-hydroxyphenyl)-5H-pyrrolo[2,3-b]pyrazine hydrobromide]
cytotoxicity (cell viability, MTT) [4]: significantly higher cytotoxicity compared to the control conditions

Compound: N=C(N)NC(=O)c1nc(Cl)c(N)nc1N [amiloride]
change in Isc [10]: −29.5 ± 4.5 μA/cm^2

Compound: C=C[C@@]1(C)CC(=O)[C@]2(O)[C@@]3(C)[C@@H](O)CCC(C)(C)[C@@H]3[C@H](O)[C@H](OC(C)=O)[C@@]2(C)O1 [forskolin, reference compound]
whole-cell current amplitude at +40 mV ([1]; forskolin 1 μM alone): 18.4 ± 6.2 pA/pF | effect on whole-cell current in CHO-K1 [7]: no effect | stimulation of iodide efflux in G551D-CFTR-CHO cells ([9]; forskolin 10 μM alone, compared to basal state): No significant stimulation
